From ChEMBL document CHEMBL4261600 (Eur J Med Chem, 2018)

Experiments:
[1] = target: MAP kinase-activated protein kinase 2 (Homo sapiens) (UniProt P49137); test: Binding affinity to wild-type human partial length MAPKAPK2 (V48 to D345 residues) expressed in bacterial expression system assessed as remaining unbound target protein level at 1000 nM by Kinomescan method relative to control
Procedure, shortened: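 KINOMEscan binding panel of 468 kinases/mutants. Inhibitor was tested at a single concentration of 1 μM. Binding is reported as percent of control, defined relative to a DMSO control.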

[2] = target: Serine/threonine-protein kinase N1 (Homo sapiens) (UniProt Q16512); test: Binding affinity to wild-type human partial length PKN1 (E598 to C948 residues) expressed in bacterial expression system assessed as remaining unbound target protein level at 1000 nM by Kinomescan method relative to control
[3] = target: Serine/threonine-protein kinase PLK1 (Homo sapiens) (UniProt P53350); test: Binding affinity to wild-type human partial length PLK1 (A33 to F325 residues) expressed in mammalian expression system assessed as remaining unbound target protein level at 1000 nM by Kinomescan method relative to control
Serine/threonine-protein kinase PLK1 (Homo sapiens), sequence (P53350 whole entry, the tested form may be a part): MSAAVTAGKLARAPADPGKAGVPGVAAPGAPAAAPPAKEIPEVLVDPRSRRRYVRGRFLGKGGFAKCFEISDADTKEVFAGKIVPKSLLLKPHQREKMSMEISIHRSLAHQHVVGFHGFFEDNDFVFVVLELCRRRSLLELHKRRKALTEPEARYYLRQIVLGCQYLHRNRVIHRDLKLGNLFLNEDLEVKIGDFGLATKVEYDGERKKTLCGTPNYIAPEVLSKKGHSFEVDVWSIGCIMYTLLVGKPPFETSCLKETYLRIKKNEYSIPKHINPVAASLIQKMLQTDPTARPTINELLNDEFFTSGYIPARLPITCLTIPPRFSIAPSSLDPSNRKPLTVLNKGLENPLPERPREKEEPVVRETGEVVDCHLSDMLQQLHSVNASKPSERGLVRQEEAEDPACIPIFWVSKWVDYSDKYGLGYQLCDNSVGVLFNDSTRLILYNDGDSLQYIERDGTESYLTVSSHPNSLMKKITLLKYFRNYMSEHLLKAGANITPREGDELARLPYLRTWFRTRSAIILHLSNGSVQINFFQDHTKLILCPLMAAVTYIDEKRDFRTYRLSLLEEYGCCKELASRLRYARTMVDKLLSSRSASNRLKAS

[4] = test system: Fibroblast growth factor receptor 3 (Homo sapiens), P22607 [G697C]; test: Binding affinity to human partial length FGFR3 G697C mutant (R442 to S771 residues) expressed in bacterial expression system assessed as remaining unbound target protein level at 1000 nM by Kinomescan method relative to control
Fibroblast growth factor receptor 3 (Homo sapiens), P22607 [G697C], sequence (P22607 whole entry G697C, the tested form may be a part): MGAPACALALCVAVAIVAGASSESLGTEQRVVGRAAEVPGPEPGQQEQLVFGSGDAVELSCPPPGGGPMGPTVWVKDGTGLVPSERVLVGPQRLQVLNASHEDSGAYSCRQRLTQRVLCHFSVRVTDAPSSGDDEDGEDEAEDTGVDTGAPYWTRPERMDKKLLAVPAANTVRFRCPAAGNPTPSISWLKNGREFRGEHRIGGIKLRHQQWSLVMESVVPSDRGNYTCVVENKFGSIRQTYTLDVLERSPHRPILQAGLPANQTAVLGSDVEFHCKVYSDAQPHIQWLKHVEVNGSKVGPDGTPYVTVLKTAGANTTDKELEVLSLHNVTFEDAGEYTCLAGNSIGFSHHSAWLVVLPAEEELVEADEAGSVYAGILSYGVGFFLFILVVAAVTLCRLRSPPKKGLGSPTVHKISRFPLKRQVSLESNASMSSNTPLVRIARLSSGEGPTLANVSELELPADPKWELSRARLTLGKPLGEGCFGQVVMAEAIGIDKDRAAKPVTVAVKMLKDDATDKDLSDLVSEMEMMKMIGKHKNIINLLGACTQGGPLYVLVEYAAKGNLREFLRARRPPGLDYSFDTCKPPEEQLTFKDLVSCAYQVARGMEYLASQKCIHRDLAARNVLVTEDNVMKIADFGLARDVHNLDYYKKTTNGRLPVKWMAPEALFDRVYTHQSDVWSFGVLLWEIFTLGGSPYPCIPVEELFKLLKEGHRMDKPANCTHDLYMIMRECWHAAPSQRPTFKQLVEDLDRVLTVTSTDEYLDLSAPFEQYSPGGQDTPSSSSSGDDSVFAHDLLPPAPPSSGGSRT
Procedure, shortened: (§1)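 KINOMEscan competition-binding profiling across the panel of 468 kinases and mutants, with inhibitor tested at 1 μM. Binding is expressed as percent of control, with DMSO as the reference control.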

[5] = target: Eukaryotic translation initiation factor 2-alpha kinase 1 (Homo sapiens) (UniProt Q9BQI3); test: Binding affinity to wild-type human partial length EIF2AK1 (Q147 to E603 residues) expressed in mammalian expression system assessed as remaining unbound target protein level at 1000 nM by Kinomescan method relative to control
[6] = target: AP2-associated protein kinase 1 (Homo sapiens) (UniProt Q2M2I8); test: Binding affinity to human wild-type AAK1 (G25 to L333 residues) expressed in bacterial expression system assessed as remaining unbound target protein level at 1000 nM by Kinomescan method relative to control
Procedure, shortened: (§2)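 KINOMEscan competitive binding profile at 1 μM inhibitor. Remaining target binding reported as percent of DMSO control.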

[7] = target: Cyclin-dependent kinase 17 (Homo sapiens) (UniProt Q00537); test: Binding affinity to wild-type human full length PCTK2 (M1 to F523 residues) expressed in bacterial expression system assessed as remaining unbound target protein level at 1000 nM by Kinomescan method relative to control
Procedure, shortened: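 KINOMEscan competition binding profile across a panel of 468 kinases and mutants, with the inhibitor tested at a single concentration of 1 μM. Binding is reported as percent of control, meaning signal relative to a DMSO control.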

[8] = test system: Receptor-type tyrosine-protein kinase FLT3 (Homo sapiens), P36888 [D835H]; test: Binding affinity to human partial length FLT3 D835H mutant (V592 to Y969 residues) expressed in bacterial expression system assessed as remaining unbound target protein level at 1000 nM by Kinomescan method relative to control; procedure, shortened: as §1
[9] = Antiproliferative activity against human MEC2 cells after 72 hrs by Celltiter-Glo assay; type: functional; details: MEC2, 72 h
Procedure, shortened: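 Cells seeded at 3000/well in 96-well plates, exposed to serially diluted compound for 72 h at 37 °C, 5% CO2. Viability read by CellTiter-Glo luminescence and normalized to DMSO control. GI50 derived from curve fit, mean of three independent measurements. Culture media: DMEM/10% FBS for adherent lines; IMDM for MV4-11 and MEC-1/2; RPMI 1640 for suspension lines and CHL.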

[10] = target: Tyrosine-protein kinase Yes (Homo sapiens) (UniProt P07947); test: Binding affinity to wild-type human partial length YES (T257 to L543 residues) expressed in bacterial expression system assessed as remaining unbound target protein level at 1000 nM by Kinomescan method relative to control
Tyrosine-protein kinase Yes (Homo sapiens), sequence (P07947 2-543 limits assumed): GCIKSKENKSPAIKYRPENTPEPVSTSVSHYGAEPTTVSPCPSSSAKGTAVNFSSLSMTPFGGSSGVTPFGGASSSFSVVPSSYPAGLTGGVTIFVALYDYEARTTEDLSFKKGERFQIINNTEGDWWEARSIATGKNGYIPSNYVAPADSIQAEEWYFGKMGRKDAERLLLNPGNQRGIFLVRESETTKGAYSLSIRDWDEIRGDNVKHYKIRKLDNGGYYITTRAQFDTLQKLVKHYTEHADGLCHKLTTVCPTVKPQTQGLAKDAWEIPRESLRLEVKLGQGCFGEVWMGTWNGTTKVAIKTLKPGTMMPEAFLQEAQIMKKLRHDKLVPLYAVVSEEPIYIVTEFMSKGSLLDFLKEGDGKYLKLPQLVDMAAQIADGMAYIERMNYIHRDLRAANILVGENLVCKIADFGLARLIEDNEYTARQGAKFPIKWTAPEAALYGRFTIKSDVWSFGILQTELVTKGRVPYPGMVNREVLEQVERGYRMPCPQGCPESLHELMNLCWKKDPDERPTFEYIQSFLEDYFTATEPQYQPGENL

[11] = target: CDK8/Cyclin C (Homo sapiens, UniProt P49336); test: Inhibition of recombinant full length His-tagged human CDK8/CyclinC expressed in baculovirus expression system
CDK8/Cyclin C, sequence (P49336 whole entry, the tested form may be a part): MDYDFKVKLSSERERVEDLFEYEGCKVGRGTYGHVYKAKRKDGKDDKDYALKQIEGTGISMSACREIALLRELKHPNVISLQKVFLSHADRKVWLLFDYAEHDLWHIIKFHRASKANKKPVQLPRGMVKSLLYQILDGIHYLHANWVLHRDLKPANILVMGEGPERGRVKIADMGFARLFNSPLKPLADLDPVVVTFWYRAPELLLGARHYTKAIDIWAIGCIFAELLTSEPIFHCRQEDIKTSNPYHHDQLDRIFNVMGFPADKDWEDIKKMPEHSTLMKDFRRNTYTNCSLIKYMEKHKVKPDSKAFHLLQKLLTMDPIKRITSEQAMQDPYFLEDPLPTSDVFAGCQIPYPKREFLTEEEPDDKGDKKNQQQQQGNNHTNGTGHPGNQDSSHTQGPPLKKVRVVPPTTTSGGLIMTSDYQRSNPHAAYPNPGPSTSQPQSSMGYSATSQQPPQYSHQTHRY
CDK8/Cyclin C, sequence (P24863 whole entry, further chain, the tested form may be a part): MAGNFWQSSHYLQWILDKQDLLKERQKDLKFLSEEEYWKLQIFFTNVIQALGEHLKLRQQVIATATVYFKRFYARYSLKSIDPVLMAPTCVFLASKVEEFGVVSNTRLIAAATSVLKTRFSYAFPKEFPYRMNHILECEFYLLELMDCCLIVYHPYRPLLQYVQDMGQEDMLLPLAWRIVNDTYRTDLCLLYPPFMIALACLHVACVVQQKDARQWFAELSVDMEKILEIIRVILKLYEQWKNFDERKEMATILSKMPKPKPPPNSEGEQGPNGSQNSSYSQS

[12] = target: Protein kinase C eta type (Homo sapiens) (UniProt P24723); test: Binding affinity to wild-type human partial length PRKCH (S324 to P683 residues) expressed in bacterial expression system assessed as remaining unbound target protein level at 1000 nM by Kinomescan method relative to control
[13] = target: Glycogen synthase kinase-3 beta (Homo sapiens) (UniProt P49841); test: Binding affinity to wild-type human full length GSK3B (M1 to T433 residues) expressed in mammalian expression system assessed as remaining unbound target protein level at 1000 nM by Kinomescan method relative to control
Glycogen synthase kinase-3 beta (Homo sapiens), sequence (P49841 whole entry, looked up, the tested form may be a part): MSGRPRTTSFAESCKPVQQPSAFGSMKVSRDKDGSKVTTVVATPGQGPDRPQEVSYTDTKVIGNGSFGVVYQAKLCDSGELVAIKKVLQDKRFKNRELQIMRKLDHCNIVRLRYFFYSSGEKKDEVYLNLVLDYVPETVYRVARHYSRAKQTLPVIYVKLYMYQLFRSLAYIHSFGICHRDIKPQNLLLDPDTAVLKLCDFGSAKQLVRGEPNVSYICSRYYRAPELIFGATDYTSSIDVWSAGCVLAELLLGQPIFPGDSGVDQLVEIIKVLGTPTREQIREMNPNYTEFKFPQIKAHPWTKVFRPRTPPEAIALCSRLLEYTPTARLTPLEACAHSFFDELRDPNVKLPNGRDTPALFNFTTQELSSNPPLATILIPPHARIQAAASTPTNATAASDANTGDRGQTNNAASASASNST
Procedure, shortened: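 Single-point competition binding screen across a panel of 468 kinases and mutants, with the inhibitor at 1 μM. Binding is read out as percent of a DMSO control, and targets below 1 percent control were classed as strong binders.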

[14] = target: Bone morphogenetic protein receptor type-1A (Homo sapiens) (UniProt P36894); test: Binding affinity to wild-type human partial length BMPR1A (Q214 to I532 residues) expressed in bacterial expression system assessed as remaining unbound target protein level at 1000 nM by Kinomescan method relative to control
Procedure, shortened: (§3)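 Profiled in a KINOMEscan binding panel with the inhibitor at a single concentration of 1 μM. Binding to each kinase was read out as percent of control, relative to a DMSO control. Strong binders were defined as those with a percent control value below 1.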

[15] = target: Casein kinase II subunit alpha (Homo sapiens) (UniProt P68400); test: Binding affinity to wild-type human full length CSNK2A1 (M1 to Q391 residues) expressed in mammalian expression system assessed as remaining unbound target protein level at 1000 nM by Kinomescan method relative to control; procedure, shortened: as §2
[16] = target: 3-phosphoinositide-dependent protein kinase 1 (Homo sapiens) (UniProt O15530); test: Binding affinity to wild-type human full length PDPK1 (M1 to Q556 residues) expressed in bacterial expression system assessed as remaining unbound target protein level at 1000 nM by Kinomescan method relative to control; procedure, shortened: as §3
[17] = target: Macrophage-stimulating protein receptor (Homo sapiens) (UniProt Q04912); test: Binding affinity to wild-type human partial length MST1R (I1057 to L1363 residues) expressed in bacterial expression system assessed as remaining unbound target protein level at 1000 nM by Kinomescan method relative to control
[18] = target: Mitogen-activated protein kinase kinase kinase kinase 3 (Homo sapiens) (UniProt Q8IVH8); test: Binding affinity to wild-type human partial length MAP4K3 (M1 to D301 residues) expressed in bacterial expression system assessed as remaining unbound target protein level at 1000 nM by Kinomescan method relative to control
Mitogen-activated protein kinase kinase kinase kinase 3 (Homo sapiens), sequence (Q8IVH8 whole entry, the tested form may be a part): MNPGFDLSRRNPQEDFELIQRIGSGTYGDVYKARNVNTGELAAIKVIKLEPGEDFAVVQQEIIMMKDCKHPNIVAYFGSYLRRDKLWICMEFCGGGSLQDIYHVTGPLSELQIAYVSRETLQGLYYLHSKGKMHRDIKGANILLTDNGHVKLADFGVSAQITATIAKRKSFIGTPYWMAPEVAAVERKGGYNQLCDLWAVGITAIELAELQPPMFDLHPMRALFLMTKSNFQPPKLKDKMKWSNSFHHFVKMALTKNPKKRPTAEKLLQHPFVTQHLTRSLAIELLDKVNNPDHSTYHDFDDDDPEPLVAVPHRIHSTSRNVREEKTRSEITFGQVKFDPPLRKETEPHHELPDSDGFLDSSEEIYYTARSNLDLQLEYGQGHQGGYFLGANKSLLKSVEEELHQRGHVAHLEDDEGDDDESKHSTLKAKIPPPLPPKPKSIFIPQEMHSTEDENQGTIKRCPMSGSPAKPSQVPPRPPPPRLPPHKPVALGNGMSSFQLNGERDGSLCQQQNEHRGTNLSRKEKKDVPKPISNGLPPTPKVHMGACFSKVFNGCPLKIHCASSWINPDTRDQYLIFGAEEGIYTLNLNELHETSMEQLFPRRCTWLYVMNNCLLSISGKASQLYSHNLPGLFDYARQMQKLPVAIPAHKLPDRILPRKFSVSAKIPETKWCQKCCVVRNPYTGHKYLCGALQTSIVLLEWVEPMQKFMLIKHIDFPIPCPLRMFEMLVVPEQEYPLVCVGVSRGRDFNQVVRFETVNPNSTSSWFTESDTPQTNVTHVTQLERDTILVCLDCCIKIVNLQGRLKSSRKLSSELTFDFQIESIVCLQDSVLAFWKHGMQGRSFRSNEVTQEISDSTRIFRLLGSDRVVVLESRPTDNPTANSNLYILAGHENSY

[19] = target: Activated CDC42 kinase 1 (Homo sapiens) (UniProt Q07912); test: Binding affinity to wild-type human partial length TNK2 (S159 to D474 residues) expressed in bacterial expression system assessed as remaining unbound target protein level at 1000 nM by Kinomescan method relative to control
Activated CDC42 kinase 1 (Homo sapiens), sequence (Q07912 whole entry, looked up, the tested form may be a part): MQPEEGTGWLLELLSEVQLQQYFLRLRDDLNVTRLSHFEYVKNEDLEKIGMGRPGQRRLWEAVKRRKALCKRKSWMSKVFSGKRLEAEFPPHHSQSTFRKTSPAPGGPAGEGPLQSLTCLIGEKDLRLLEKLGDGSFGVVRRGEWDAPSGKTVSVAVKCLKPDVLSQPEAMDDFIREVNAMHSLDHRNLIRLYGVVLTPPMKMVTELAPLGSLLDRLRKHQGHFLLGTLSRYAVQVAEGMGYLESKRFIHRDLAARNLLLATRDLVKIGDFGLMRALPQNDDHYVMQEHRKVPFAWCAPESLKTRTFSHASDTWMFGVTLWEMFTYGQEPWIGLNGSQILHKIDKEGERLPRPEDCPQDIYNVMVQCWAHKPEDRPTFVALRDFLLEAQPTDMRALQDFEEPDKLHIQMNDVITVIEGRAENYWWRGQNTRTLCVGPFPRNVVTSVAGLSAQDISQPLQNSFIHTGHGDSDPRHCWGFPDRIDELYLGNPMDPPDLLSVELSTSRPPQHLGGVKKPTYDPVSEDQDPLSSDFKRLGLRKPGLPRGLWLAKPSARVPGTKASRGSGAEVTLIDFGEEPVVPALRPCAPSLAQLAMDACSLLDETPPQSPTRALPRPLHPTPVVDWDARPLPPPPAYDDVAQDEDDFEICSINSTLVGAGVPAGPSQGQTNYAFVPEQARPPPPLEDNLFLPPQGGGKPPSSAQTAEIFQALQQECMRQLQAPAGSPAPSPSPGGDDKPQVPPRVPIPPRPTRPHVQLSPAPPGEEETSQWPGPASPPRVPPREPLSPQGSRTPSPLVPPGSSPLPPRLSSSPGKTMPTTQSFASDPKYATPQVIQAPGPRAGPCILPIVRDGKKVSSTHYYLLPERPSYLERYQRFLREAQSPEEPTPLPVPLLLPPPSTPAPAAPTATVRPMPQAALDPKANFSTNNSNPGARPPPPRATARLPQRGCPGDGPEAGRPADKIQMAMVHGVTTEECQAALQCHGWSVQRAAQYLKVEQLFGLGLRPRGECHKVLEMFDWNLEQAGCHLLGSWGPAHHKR

## COCCN[C@H]1CC[C@H](Nc2cc(-c3csc(NCC4(C#N)CCOCC4)n3)c(Cl)cn2)CC1
[1]
  Activity: 99%
[2]
  Activity: 87%
[3]
  Activity: 75%
[4]
  Activity: 60%
[5]
  Activity: 97%
[6]
  Activity: 99%
[7]
  Activity: 32%
[8]
  Activity: 88%
[9]
  GI50: 37 nM
[10]
  Activity: 97%
[11]
  IC50: > 10000 nM
[12]
  Activity: 98%
[13]
  Activity: 98%
[14]
  Activity: 98%
[15]
  Activity: 81%
[16]
  Activity: 92%
[17]
  Activity: 92%
[18]
  Activity: 100%
[19]
  Activity: 95%
